ROMK mod = ROMK potassium channel modulators, primary screen, cell-based, thallium flux, MLSMR library; ATP-sensitive inward rectifier potassium channel 1 (Homo sapiens), P48048; Tet-inducible ROMK, thallium flux fluorescence; actives lie on both sides; B-score at 10 µM; 130,000 tested, 2% active; AID 1918, 2009;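 active = signal ratio slope over the read window, or its plate-corrected B-score, at least 3 SD from the plate mean, either direction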;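 also: B-score of the F/F0 ratio slope over 7 to 12 s after thallium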
Target sequence (P48048 whole entry, looked up): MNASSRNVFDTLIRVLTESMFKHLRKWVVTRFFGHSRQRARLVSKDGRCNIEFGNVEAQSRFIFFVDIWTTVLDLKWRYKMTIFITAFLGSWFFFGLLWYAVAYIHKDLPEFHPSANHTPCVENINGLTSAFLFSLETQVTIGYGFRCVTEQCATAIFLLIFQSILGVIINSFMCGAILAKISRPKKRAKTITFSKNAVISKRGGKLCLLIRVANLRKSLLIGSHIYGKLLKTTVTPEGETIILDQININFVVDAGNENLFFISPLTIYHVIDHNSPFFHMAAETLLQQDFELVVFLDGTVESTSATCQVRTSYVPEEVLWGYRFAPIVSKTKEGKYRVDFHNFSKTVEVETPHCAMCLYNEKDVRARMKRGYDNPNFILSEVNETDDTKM
KCC2 mod = KCC2 cotransporter modulators, thallium flux, primary screen, cell-based, HEK293 KCC2, FluoZin-2 fluorescence, MLSMR; KCC2 cells, thallium flux FluoZin-2 fluorescence; AID 1456, 2008; 190,000 tested, 2.2% active; Solute carrier family 12 member 5 (Homo sapiens), Q9H2X9; B-score of Tl+ flux slope (higher = more flux/activation; lower = inhibition) at 10 µM;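 active = thallium flux slope and its plate-corrected score both differing from the plate sample mean at a set confidence after two filtering rounds, in either direction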;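 also: slope of fluorescence scaled to starting intensity during 10 to 20 s after thallium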
PKD1 kinase inh = inhibitors of human PKD1 kinase, biochemical, fluorescence polarization; inhibition, % (no concentration beside the values); AID 797, 2007; PKD1 kinase fluorescence polarization assay; Serine/threonine-protein kinase D1 (Homo sapiens), Q15139; 200,000 tested, 0.056% active; in the data active = inhibition above about 50%
Rad51 HR inh = human RAD51 strand exchange inhibitors, primary screen, biochemical, fluorescence. hRad51 DNA strand exchange, fluorescence dequenching. inhibition, % at 10 µM. AID 1385, 2008. 200,000 tested, 0.085% active. DNA repair protein RAD51 homolog 1 (Homo sapiens), Q06609;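 active = inhibition above 40% at the single screening dose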;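 also: 0% = DMSO control wells and 100% = blanks with heterologous ssDNA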
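Assay system: Human Rad51 nucleoprotein filaments preassembled on unlabelled ssDNA | Reagent: Donor/quencher-labelled 47-bp dsDNA substrate | Doses: One concentration, 10 µM final | Times: 37 °C 15-min filament assembly, 30-min compound preincubation, 15-min exchange | Technique: Fluorescein emission 520 nm, excitation 485 nm | Benchmarks: Plate control and blank wells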
ROMK retest = ROMK channel modulator hit retest, confirmation, cell-based, thallium flux, duplicate, resupplied hits; shares compounds with ROMK mod; fluorescence ratio; stronger effect = lower value; normalized thallium flux (F/F0 slope) at 10 µM; 3,000 tested, 54% active; AID 1917, 2009;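 active = Flux at 10 µM at least 3 SD below or above vehicle control mean in one or both replicates; inconclusive = no clear call, values can overlap the other calls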
* = called active by the depositor. Shown are actives, neighbours in structure and some others; about 3% of the full set was active somewhere.

What do the screens show for `COc1ccc(C2(c3ccc(OC(C)=O)cc3OC(C)=O)CC(c3ccccc3)NC(=S)N2)cc1` (stereo not given)?
ROMK mod: -0.193; KCC2 mod: -0.531; PKD1 kinase inh: 9.1; Rad51 HR inh: -0.2

What do the screens show for `COc1cc(NC(C)=O)c2ncccc2c1[N+](=O)[O-]`?
ROMK mod: -4.72*; KCC2 mod: 0.24; PKD1 kinase inh: -3.2; ROMK retest: 0.0465*

How did CCOC(=O)Nc1ccc(S(=O)(=O)Nc2nc(C)cc(C)n2)cc1 do in these assays?
ROMK mod: 2.42*; PKD1 kinase inh: -1.4; Rad51 HR inh: -5.8; ROMK retest: 0.0802

What do the screens show for `CN(c1ccccc1)S(=O)(=O)c1cccc(NC(=O)CSc2ncc(C(F)(F)F)cc2Cl)c1`?
ROMK mod: -0.615; KCC2 mod: -0.0298; PKD1 kinase inh: 1.5; Rad51 HR inh: 0.1

What do the screens show for `O=C(/C=C/c1cccs1)N1CCC2(CC1)Oc1ccc(Cl)cc1C(=O)C21CC(c2ccccc2)=NO1` (stereo not given)?
KCC2 mod: 0.726; Rad51 HR inh: -7.7

What do the screens show for `CC(Cc1ccccc1)NC(=O)c1cc([N+](=O)[O-])ccc1Cl` (stereo not given)?
KCC2 mod: -2.02; Rad51 HR inh: -15.1

What do the screens show for `CNC(=S)N/N=C/c1ccc(-c2cc([N+](=O)[O-])ccc2Cl)o1`?
ROMK mod: -0.0112; KCC2 mod: 0.729; PKD1 kinase inh: -2.2; Rad51 HR inh: -0.3

Results for CCCSC(=S)c1c(C)[nH]n(-c2ccccc2)c1=O ?
Rad51 HR inh: 25.5; ROMK retest: 0.12*

How did On1nnc2c3ccccc3c3ccccc3c21 do in these assays?
PKD1 kinase inh: -8.0; Rad51 HR inh: 1.9

How did COc1ccc(N/C=C2\C(=O)CCc3c2oc2cc(Cl)c(O)c(Cl)c32)cc1 do in these assays?
KCC2 mod: -1.02; Rad51 HR inh: -261.0; ROMK retest: 0.0641*

Results for COc1ccc(OC)c(C(c2nnnn2CCc2ccccc2)N2CCC(C(N)=O)CC2)c1 (stereo not given) ?
KCC2 mod: -0.125; PKD1 kinase inh: -2.9; Rad51 HR inh: -3.5

How did Cc1cc(NC(=NC2CC2)c2ccccc2F)n(-c2ccccc2)n1 do in these assays?
ROMK mod: 0.746; KCC2 mod: -0.986; PKD1 kinase inh: 1.0; Rad51 HR inh: -2.8

Results for CN1CCN(/N=C/c2ccc(-c3ccc([N+](=O)[O-])cc3Cl)o2)CC1 ?
ROMK mod: -3.85*; KCC2 mod: 2.7; PKD1 kinase inh: -5.3; Rad51 HR inh: -58.6; ROMK retest: 0.0447*

How did CC12COC3(P(=O)(c4ccccc4)c4ccccc4)CC1CCC23CP(=O)(c1ccccc1)c1ccccc1 (stereo not given) do in these assays?
ROMK mod: -2.88*; KCC2 mod: -1.18; PKD1 kinase inh: -6.1; Rad51 HR inh: -2.6; ROMK retest: 0.0509*

What do the screens show for `C=CCn1c(O)c(N=NC(=O)C(O)c2ccccc2)c2ccccc21` (stereo not given)?
KCC2 mod: 0.0205

What do the screens show for `CC1(C)CC(=O)C(C=NCC2CCN(C(=O)Cc3ccccc3)CC2)=C(O)C1`?
ROMK mod: -3.78*; KCC2 mod: 0.332; PKD1 kinase inh: -4.1; Rad51 HR inh: 3.7; ROMK retest: 0.0839

Results for C=CCOc1ccc(Br)cc1CNC(C)(C)C ?
ROMK mod: 0.497; KCC2 mod: -0.0156; PKD1 kinase inh: -3.1; Rad51 HR inh: 5.7; ROMK retest: 0.072

Results for NNC(=O)c1cc(-c2cccs2)nc2ccccc12 ?
KCC2 mod: 0.386; Rad51 HR inh: 7.5

What do the screens show for `CCOC(=O)C1(CC)NC(c2ccc(OC)cc2OC)C2C(=O)N(C)C(=O)C21` (stereo not given)?
ROMK mod: -0.671; KCC2 mod: 0.0504; PKD1 kinase inh: -3.7; Rad51 HR inh: 6.5

Results for COc1ccc(NC(=S)NNC(=O)COc2ccc(Cl)cc2Cl)cc1 ?
KCC2 mod: 3.72; PKD1 kinase inh: 7.9; Rad51 HR inh: 1.8

How did COCCNC(=O)Cn1cc(/C=N/NC(=O)c2ccc(Oc3ccc(O)cc3)cc2)c2ccccc21 do in these assays?
ROMK mod: -0.0431; KCC2 mod: -1.84; PKD1 kinase inh: 0.7; Rad51 HR inh: -9.9

What do the screens show for `CCOC(=O)c1c(C)n(C)c2ccc(OCC(O)Cn3nc(C)cc3C)cc12` (stereo not given)?
KCC2 mod: -0.00557; PKD1 kinase inh: -8.2; Rad51 HR inh: -3.0; ROMK retest: 0.0668*

What do the screens show for `O=C1N=C2N(CCN3CCCCC3)c3ccccc3N2/C1=C\c1ccc([N+](=O)[O-])o1`?
ROMK mod: 0.322; PKD1 kinase inh: -7.8; Rad51 HR inh: 3.4

Results for COCCCN=Cc1c(C)[nH]n(-c2ccc(Br)cc2Br)c1=O ?
ROMK mod: 1.12; KCC2 mod: 0.721; PKD1 kinase inh: 5.9; Rad51 HR inh: 36.0

Results for CCOC(=O)c1[nH]c2ccc(OC)cc2c1NC(=O)OC ?
KCC2 mod: -0.0212; PKD1 kinase inh: -5.8; Rad51 HR inh: -3.0; ROMK retest: inconclusive

How did N#CC1=C(N)NC(SCc2ccc(Br)cc2)=C(C#N)C12CCCCC2 do in these assays?
ROMK mod: -3.91*; KCC2 mod: -1.3; PKD1 kinase inh: -4.1; ROMK retest: 0.0774

How did c1ccc(-c2cnc(CSc3nnc4ccccn34)o2)cc1 do in these assays?
KCC2 mod: 0.0521; PKD1 kinase inh: -5.8; Rad51 HR inh: 2.0

What do the screens show for `Cc1ccc(S(=O)(=O)N2CCCC2C(=O)O)s1` (stereo not given)?
ROMK mod: 0.139; KCC2 mod: -0.56; PKD1 kinase inh: -5.4; Rad51 HR inh: 4.3

How did N[C@@H](Cc1cc(I)c(Oc2ccc(O)c(I)c2)c(I)c1)C(=O)O do in these assays?
KCC2 mod: -2.17; PKD1 kinase inh: -9.1; Rad51 HR inh: 2.6

How did Cc1ccc(NC(=O)CCN2CCN(C/C=C/c3ccccc3)CC2)cc1C do in these assays?
ROMK mod: -3.11*; PKD1 kinase inh: -12.2; ROMK retest: 0.0477*

What do the screens show for `O=C(CCc1ccc(S(=O)(=O)N2CCOCC2)cc1)OCc1nc2ccccc2s1`?
ROMK mod: 0.545; PKD1 kinase inh: 3.2; Rad51 HR inh: 4.0

What do the screens show for `c1cc2c3c(cccc3c1)C(N1CCN(C3=Nc4cccc5cccc3c45)CC1)=N2`?
KCC2 mod: 0.514; PKD1 kinase inh: -7.6

How did Cn1c(=S)[nH]c(=O)c2ncc(=O)[nH]c21 do in these assays?
ROMK mod: -0.157; PKD1 kinase inh: -0.5; Rad51 HR inh: -118.1

How did O=C(Nc1ccccc1N1CCCCC1)c1ncoc1-c1cccc(F)c1 do in these assays?
KCC2 mod: 0.868; Rad51 HR inh: 1.5

Results for Brc1ccc(CNc2cc3c(cc2Br)OCCO3)cc1 ?
ROMK mod: 0.00694; KCC2 mod: 1.08; PKD1 kinase inh: 3.6; Rad51 HR inh: -1.8

Screens (PubChem)
